CRFR2-BP antag: antagonists of CRF-BP/CRF-R2 complex, primary screen, cell-based, HEK293, calcium dye fluorescence, uHTS. CRF-induced calcium fluorescence. inhibition, % at 11.8 µM. 350,000 compounds, 0.59% hits. AID 588475, 2011;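 active = inhibition of the ligand-induced calcium signal above about 50% at the single tested concentration, limit read from the data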
TMEM16A inh: TMEM16A chloride channel inhibitors, primary screen, cell-based, HTS. Anoctamin-1 (Mus musculus), Q8BHY3. HEK293 TMEM16A/YFP iodide influx fluorescence, ionomycin. normalized B-score (activity score, 25-100; higher = stronger inhibition) at 10 µM. 310,000 compounds, 1.2% hits. AID 588511, 2011;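 active = ratio plate-corrected score three or more library SD toward inhibition, starting fluorescence score within five deviations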;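 also: score derived from kinetic fluorescence span divided by baseline fluorescence per well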
Target sequence (Q8BHY3 whole entry, looked up): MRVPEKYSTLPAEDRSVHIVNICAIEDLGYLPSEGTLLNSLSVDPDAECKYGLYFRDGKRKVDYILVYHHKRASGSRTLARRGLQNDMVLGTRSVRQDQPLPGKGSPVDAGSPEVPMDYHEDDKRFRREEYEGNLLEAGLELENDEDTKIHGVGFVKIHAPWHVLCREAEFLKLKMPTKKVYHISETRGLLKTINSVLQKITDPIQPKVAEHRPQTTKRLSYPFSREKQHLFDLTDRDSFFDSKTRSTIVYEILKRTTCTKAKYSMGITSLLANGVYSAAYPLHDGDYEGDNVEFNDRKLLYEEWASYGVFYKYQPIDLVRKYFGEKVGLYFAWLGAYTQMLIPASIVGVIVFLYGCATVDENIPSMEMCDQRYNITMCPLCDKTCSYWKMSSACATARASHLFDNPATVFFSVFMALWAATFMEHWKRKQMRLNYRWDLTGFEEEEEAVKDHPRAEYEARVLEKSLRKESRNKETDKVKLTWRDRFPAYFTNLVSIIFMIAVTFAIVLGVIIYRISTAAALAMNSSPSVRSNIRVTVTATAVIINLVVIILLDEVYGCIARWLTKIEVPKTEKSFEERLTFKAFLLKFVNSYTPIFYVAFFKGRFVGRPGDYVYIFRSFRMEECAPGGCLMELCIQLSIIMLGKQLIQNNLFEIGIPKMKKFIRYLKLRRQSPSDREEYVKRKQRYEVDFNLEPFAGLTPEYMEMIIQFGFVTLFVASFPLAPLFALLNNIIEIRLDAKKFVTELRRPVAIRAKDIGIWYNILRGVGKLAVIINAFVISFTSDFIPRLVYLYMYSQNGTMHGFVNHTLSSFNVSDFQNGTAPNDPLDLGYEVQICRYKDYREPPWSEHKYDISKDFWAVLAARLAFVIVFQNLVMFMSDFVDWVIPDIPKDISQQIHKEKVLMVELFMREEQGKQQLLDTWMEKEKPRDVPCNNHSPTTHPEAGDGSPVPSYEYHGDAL
TAAR1 agonist: human TAAR1 agonists, primary screen, Fluo-8 calcium fluorescence, CHO RD-HGA16 cells. Trace amine-associated receptor 1 (Homo sapiens), Q96RJ0. vehicle wells 0%, saturating PEA agonist 100%. activation, % at 3 µM. 360,000 compounds, 0.99% hits;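 active = activation above the mean activation of all test compounds in the run plus 3 SD, cut at about 38% in these data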
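Test system: RD-HGA16 (CHO) cells co-expressing Gα16 and hTAAR1 | Doses: Single dose, 3 µM | Schedule: 17-24 h seeding, 75 min 37 °C dye, 30 min RT | Evaluation: % activation from peak over basal fluorescence ratio, DMSO-to-PEA scaled | Technique: Kinetic Fluo-8 calcium fluorescence | Benchmarks: Low control DMSO, high control PEA (EC100)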
TAAR1 antag: human TAAR1 antagonists, primary screen, Fluo-8 calcium fluorescence, CHO RD-HGA16 cells. Trace amine-associated receptor 1 (Homo sapiens), Q96RJ0. 360,000 compounds, 1.5% hits. antagonist. inhibition, % at 3 µM;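 active = inhibition above a per-plate cutoff, the mean inhibition of test compounds on that plate plus 3 SD, cut at about 49% in these data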
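Test system: RD-HGA16 CHO cells with stable hTAAR1 and Gα16 / Probe or stimulus: EC80 β-phenethylamine stimulus / Times: seeding 17-24 h prior, 75-min 37 °C, 30-min RT dye loading / Detection: Fluo-8 calcium-sensitive fluorescence / Read-out basis: % inhibition scaled between DMSO and EC80 PEA controls / Repeats: singlicate, one well per test compound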
TMEM16A act: TMEM16A chloride channel activators or potentiators, primary screen, cell-based, HTS | Anoctamin-1 (Mus musculus), Q8BHY3 | HEK293 TMEM16A/YFP-H148Q/I152L, iodide quench fluorescence; hits give low values | B-score at 10 µM | 340,000 compounds, 0.3% hits | AID 623877, 2012;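 active = fluorescence-ratio B-score plate-corrected deviation score at least 3 library SD below zero, with starting fluorescence score within 5 deviations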;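 also: channel opened by trigger with iodide after compound preincubation; score built on the fluorescence ratio of max minus min over baseline; more negative score means more quench and so TMEM16A activation or potentiation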
CRFR2-BP ag: agonists of CRF-BP/CRF-R2 complex, primary screen, cell-based, HEK293, calcium dye fluorescence, uHTS; CRF-binding protein / CRF receptor 2 complex (human); calcium dye fluorescence (FLIPR); percent of saturating CRF peptide response; 350,000 compounds, 0.46% hits; activation, % at 13.2 µM;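 active = activation of at least 50%, plus an integration ratio under a set limit after plate pattern correction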
Each line names hits and unclear results; the compound was inactive in the other large screens. Rows were chosen to be rich in hits. Some 3.9% of all compounds tested hit in one or more screens of this group.

O=C(NCC1CCCCC1)c1ccc(F)cc1Cl	none
CCCCNC(=S)N(C)/N=C/c1ccc(OCC(=O)Nc2ccc(OC)cc2)c(OC)c1	TAAR1 antag 58.2
CC1CCCCC12NC(=O)N(CC(=O)OCc1cccc(F)c1)C2=O (configuration not stated)	TMEM16A act -20 (no result: TMEM16A inh)
Cc1ccc(C(=O)NN2C(=O)/C(=C/c3cn(C)c4ccccc34)SC2=S)cc1	none
OC(c1ccccc1)(c1ccccc1)c1ccn[nH]1	none
CC(C)Cn1c(N)c(C(=O)COC(=O)c2c(F)cccc2F)c(=O)n(C)c1=O	TAAR1 agonist 39
Fc1ccccc1NC(=S)NNc1ncc(C(F)(F)F)cc1Cl	TMEM16A inh 100
C/C(=N/NC(=O)CSc1nc2ccccc2s1)c1ccncc1	none
O=C(/C=C/c1cn(-c2ccccc2)nc1-c1ccccc1)Nc1ccc(C(=O)O)cc1	none
CCOC(=O)C1CCCN(C(=O)c2cccc(S(=O)(=O)N(Cc3ccccc3)c3ccccc3OC)c2)C1 (configuration not stated)	CRFR2-BP antag 51
COc1ccc(/C=C2/C(=O)N(c3ccccc3)N=C2C)cc1	none (no result: TAAR1 agonist, TAAR1 antag)
CCCCOc1ccc(Br)cc1CSC(=N)N	TAAR1 agonist 103, TAAR1 antag 73 (no result: TMEM16A inh)
CCn1ncc(Cl)c1C(=O)Nc1cc([N+](=O)[O-])ccc1OC	none
COc1ccc(N(C(=O)Cc2cccs2)C(C(=O)NC2CCCCC2)c2cccn2C)cc1OC (configuration not stated)	TMEM16A act -5.42
CC(=O)Nc1cc(-c2ccc(N)cc2)cn2c(-c3cccc(C(F)(F)F)c3)cnc12	none (no result: CRFR2-BP antag, TMEM16A inh, TMEM16A act, CRFR2-BP ag)
CCCCCCCc1nc2sc3c(c2c(=O)n1N)CC(C)(C)OC3	none
Cc1ccsc1C(=O)N1CCC1(C)C(=O)NCc1cccnc1 (configuration not stated)	none (no result: CRFR2-BP antag, TMEM16A inh, TMEM16A act, CRFR2-BP ag)
Cc1cccc2sc(N(CCN(C)C)C(=O)C3CCN(S(=O)(=O)c4cccs4)CC3)nc12	TAAR1 agonist 39
Cn1c(=O)c2c(SCC(=O)N3CCCCC3)nc(-c3ccccc3F)nc2n(C)c1=O	none
CC(=O)c1cccc(NC(=O)c2cccc3c(-c4cnn(C)c4)coc23)c1	TAAR1 antag 55 (no result: CRFR2-BP antag, TMEM16A inh, TMEM16A act, CRFR2-BP ag)
COc1ccc(OCC(O)CN2CCc3ccccc3C2)cc1 (configuration not stated)	CRFR2-BP antag 56
C=CCSc1nnc(NC(=O)c2cccc(S(=O)(=O)N(C)c3ccccc3)c2)s1	none
COc1cc(/C=C/C(O)=C/C(=O)/C=C/c2ccc(O)cc2)ccc1O	TAAR1 agonist 45, TAAR1 antag 81, CRFR2-BP ag 113 (no result: TMEM16A inh)
O=C(C1=C[C@H](c2csc3ccccc23)C[C@H](OCCCCO)O1)N1CCN(Cc2ccc3c(c2)OCO3)CC1	TAAR1 antag 60
COc1cc(NC(=O)c2cccc3c(-c4cnn(C)c4)coc23)cc(OC)c1OC	TAAR1 antag 54 (no result: CRFR2-BP antag, TMEM16A inh, TMEM16A act, CRFR2-BP ag)
Cc1ccc(-n2c3nc(=O)[nH]c(=O)c-3cc3cc([N+](=O)[O-])ccc32)cc1C	CRFR2-BP ag 58
CC(C)c1cc(Cn2c3ccccc3c(=O)n2C(C)Cn2cc(-c3ccc(C(C)(C)C)cc3)nn2)on1 (configuration not stated)	none (no result: CRFR2-BP antag, TMEM16A inh, TMEM16A act, CRFR2-BP ag)
NC(Cc1ccc(C(F)(F)F)cc1)c1csc(Nc2ncccn2)n1 (configuration not stated)	none (no result: CRFR2-BP antag, TMEM16A inh, TMEM16A act, CRFR2-BP ag)
O=C(Nc1nnc(-c2ccc(F)cc2)o1)c1cc(Cl)sc1Cl	CRFR2-BP ag 91.0
CCOc1cc(OCC)cc(C(=O)N2CCC[C@H]2C(=O)N2CCC[C@H]2C(=O)NCc2cccc(OC)c2)c1	none (no result: CRFR2-BP antag, TMEM16A inh, TMEM16A act, CRFR2-BP ag)
COc1ccc2c(c1)CCc1c(C(=O)NCc3ccc(F)cc3)noc1-2	none
CCOC(=O)CN1C(=O)NC(C)(c2ccc(OC(F)F)cc2)C1=O (configuration not stated)	TMEM16A inh 25
Cc1ccc(O)c(C(=O)c2cc(C#N)c3nc4ccccc4n3c2)c1	CRFR2-BP ag 66
COc1ccccc1CNC(=O)C(=O)NCC1CCCN1S(=O)(=O)c1cc(C)ccc1C (configuration not stated)	none (no result: TMEM16A inh, TMEM16A act)
Cc1cccn2c(=O)c(/C=C3\SC(=S)NC3=O)c(NCCCN3CCOCC3)nc12	none
Cc1ccc(CN(C(=O)C(F)(F)F)C(C(=O)NC2CCCCC2)c2ccco2)cc1 (configuration not stated)	none
Nc1c(C(=O)NCc2ccc3c(c2)OCO3)nnn1CC(=O)Nc1ccc(Br)cc1	none
O=C(NC1CCCN(Cc2ccc(Cl)cc2)C1)c1cnc2ccccn2c1=O (configuration not stated)	none
COc1cc2c(cc1NC(=O)COc1ccccc1OC)oc1ccccc12	none
O=S(=O)(Nc1ccc2c(c1)OCCO2)c1ccc2oc3ccccc3c2c1	TMEM16A inh 25
COc1ccccc1NC(=O)Nc1nc(CC(=O)N2CCN(c3ccccc3)CC2)cs1	TAAR1 antag 52
COc1ccc2[nH]cc(CCNC(=O)CS(=O)(=O)Cc3ccccc3)c2c1	none
O=C(Nc1sc(-c2ccccc2)cc1C(=O)O)c1ccccc1	CRFR2-BP antag 52
C=CCOc1ccc(CNn2nnnc2N)cc1	TMEM16A act -14
CC(=O)N1CCCC(C)(C(=O)N(C)Cc2cccc3ccccc23)C1 (configuration not stated)	none (no result: CRFR2-BP antag, TMEM16A inh, TMEM16A act, CRFR2-BP ag)
Nc1nc(NCCOCCO)nc(NCC2CCCO2)c1[N+](=O)[O-] (configuration not stated)	none
O=C(Nc1ccccc1)N(Cc1ccccc1)C1=NCCS1	TAAR1 agonist 39.6
Cc1ccc(CN/C=C/C(=O)c2ccc(Br)cc2)cc1	TMEM16A inh 100 (no result: TAAR1 agonist, TAAR1 antag)
COc1cc(C(=O)Nc2scc(-c3ccc(Br)cc3)c2C(=O)O)cc(OC)c1OC	TMEM16A inh 100
Cc1ccccc1C(=O)NCC(=O)NNC(=O)c1cccc(Cl)c1	none (no result: TMEM16A inh)
COc1cc(/C=C2\SC(=S)N(NC(=O)c3cccnc3)C2=O)ccc1O	none
Oc1ccc(NCc2cccc(OCc3ccc(F)cc3)c2)cc1	TMEM16A inh 25

Screening results: PubChem BioAssay, several laboratories
